From ChEMBL document CHEMBL4428138, “Design, Synthesis, and Antitumor Evaluation of 4-Amino-(1H)-pyrazole Derivatives as JAKs Inhibitors” (ACS Med Chem Lett, 2016)
One block for each molecule: values may come before it.

How the values were obtained:
[1] = test system: HEL; test: Antiproliferative activity against HEL cells harboring JAK2 V617F mutant at 5 uM after 48 hrs by MTT assay; format: functional, Homo sapiens
[2] = test system: PC-3; test: Antiproliferative activity against human PC3 cells after 48 hrs by MTT assay; format: functional, cell-based; details: PC-3, 48 h
Procedure, shortened: (§1)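 Panel: human prostate cancer PC-3, breast cancer MCF-7, erythroleukemia HEL, myelogenous leukemia K562 and lymphoid leukemia MOLT4 lines. Cells were exposed to compound for 48 h with MTT read-out.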

[3] = test system: HEL; test: Antiproliferative activity against HEL cells harboring JAK2 V617F mutant after 48 hrs by MTT assay; format: functional, cell-based; details: Homo sapiens; procedure, shortened: as §1
[4] = test system: K562; test: Antiproliferative activity against human K562 cells after 48 hrs by MTT assay; format: functional, cell-based; details: K562, 48 h; procedure, shortened: as §1
[5] = test system: MCF7; test: Antiproliferative activity against human MCF7 cells after 48 hrs by MTT assay; format: functional, cell-based; details: MCF7, 48 h; procedure, shortened: as §1
[6] = test system: MOLT-4; test: Antiproliferative activity against human MOLT4 cells after 48 hrs by MTT assay; format: functional, cell-based; details: MOLT-4, 48 h; procedure, shortened: as §1
[7] = biological target: Tyrosine-protein kinase JAK1 (Homo sapiens, UniProt P23458); test: Inhibition of human recombinant JAK1 using Ulight-CAGAGAIETDKEYYTVKD as substrate by LANCE assay
[8] = biological target: Tyrosine-protein kinase JAK3 (Homo sapiens, UniProt P52333); test: Inhibition of human recombinant JAK3 using Ulight-CAGAGAIETDKEYYTVKD as substrate by LANCE assay
[9] = biological target: Tyrosine-protein kinase ABL1 (Homo sapiens) (UniProt P00519); test: Inhibition of ABL (unknown origin) at 20 nM relative to control
[10] = biological target: ALK tyrosine kinase receptor (Homo sapiens) (UniProt Q9UM73); test: Inhibition of ALK (unknown origin) at 20 nM relative to control
[11] = biological target: RAC-alpha serine/threonine-protein kinase (Homo sapiens) (UniProt P31749); test: Inhibition of AKT1 (unknown origin) at 20 nM relative to control
[12] = biological target: Cyclin-dependent kinase 4 (Homo sapiens) (UniProt P11802); test: Inhibition of CDK4 (unknown origin) at 20 nM relative to control
[13] = biological target: Mast/stem cell growth factor receptor Kit (Homo sapiens) (UniProt P10721); test: Inhibition of c-Kit (unknown origin) at 20 nM relative to control
[14] = biological target: Hepatocyte growth factor receptor (Homo sapiens) (UniProt P08581); test: Inhibition of c-Met (unknown origin) at 20 nM relative to control
[15] = biological target: Epidermal growth factor receptor (Homo sapiens) (UniProt P00533); test: Inhibition of EGFR (unknown origin) at 20 nM relative to control
[16] = biological target: Focal adhesion kinase 1 (Homo sapiens) (UniProt Q05397); test: Inhibition of FAK (unknown origin) at 20 nM relative to control
[17] = biological target: Receptor-type tyrosine-protein kinase FLT3 (Homo sapiens) (UniProt P36888); test: Inhibition of FLT3 (unknown origin) at 20 nM relative to control
[18] = biological target: Vascular endothelial growth factor receptor 2 (Homo sapiens) (UniProt P35968); test: Inhibition of VEGFR2 (unknown origin) at 20 nM relative to control
[19] = biological target: Platelet-derived growth factor receptor alpha (Homo sapiens) (UniProt P16234); test: Inhibition of PDGFRalpha (unknown origin) at 20 nM relative to control
[20] = biological target: RAF proto-oncogene serine/threonine-protein kinase (Homo sapiens) (UniProt P04049); test: Inhibition of RAF1 (unknown origin) at 20 nM relative to control
[21] = biological target: Proto-oncogene tyrosine-protein kinase Src (Homo sapiens) (UniProt P12931); test: Inhibition of SRC (unknown origin) at 20 nM relative to control
[22] = biological target: Non-receptor tyrosine-protein kinase TYK2 (Homo sapiens) (UniProt P29597); test: Inhibition of TYK2 (unknown origin) at 20 nM relative to control
[23] = Selectivity ratio of IC50 for human PC3 cells to IC50 for HEL cells harboring JAK2 V617F mutant; format: functional
[24] = Selectivity ratio of IC50 for human MCF7 cells to IC50 for HEL cells harboring JAK2 V617F mutant; format: functional
[25] = Selectivity ratio of IC50 for human MOLT4 cells to IC50 for HEL cells harboring JAK2 V617F mutant; format: functional
[26] = Selectivity ratio of IC50 for human PC3 cells to IC50 for human K562 cells; format: functional
[27] = Selectivity ratio of IC50 for human MCF7 cells to IC50 for human K562 cells; format: functional
[28] = Selectivity ratio of IC50 for human MOLT4 cells to IC50 for human K562 cells; format: functional

Chain of RAF proto-oncogene serine/threonine-protein kinase (Homo sapiens) (P04049 whole entry): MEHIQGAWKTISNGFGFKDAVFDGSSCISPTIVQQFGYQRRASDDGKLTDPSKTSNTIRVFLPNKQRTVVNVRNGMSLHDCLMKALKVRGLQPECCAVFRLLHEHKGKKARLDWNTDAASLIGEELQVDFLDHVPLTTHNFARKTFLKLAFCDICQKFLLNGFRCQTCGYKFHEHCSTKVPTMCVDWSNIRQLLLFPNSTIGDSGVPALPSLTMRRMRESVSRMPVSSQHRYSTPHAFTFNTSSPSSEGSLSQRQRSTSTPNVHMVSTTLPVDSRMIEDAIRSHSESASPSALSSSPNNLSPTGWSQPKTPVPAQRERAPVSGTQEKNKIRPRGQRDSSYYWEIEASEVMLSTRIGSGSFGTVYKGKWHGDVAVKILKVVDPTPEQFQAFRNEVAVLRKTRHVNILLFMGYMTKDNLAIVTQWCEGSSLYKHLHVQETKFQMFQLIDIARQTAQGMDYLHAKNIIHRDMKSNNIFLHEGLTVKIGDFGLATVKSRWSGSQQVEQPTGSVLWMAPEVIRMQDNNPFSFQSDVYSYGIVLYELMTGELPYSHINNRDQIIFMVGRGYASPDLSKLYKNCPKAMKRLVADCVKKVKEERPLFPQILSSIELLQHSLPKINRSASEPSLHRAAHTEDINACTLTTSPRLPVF
Chain of Focal adhesion kinase 1 (Homo sapiens) (Q05397 2-1052 limits assumed): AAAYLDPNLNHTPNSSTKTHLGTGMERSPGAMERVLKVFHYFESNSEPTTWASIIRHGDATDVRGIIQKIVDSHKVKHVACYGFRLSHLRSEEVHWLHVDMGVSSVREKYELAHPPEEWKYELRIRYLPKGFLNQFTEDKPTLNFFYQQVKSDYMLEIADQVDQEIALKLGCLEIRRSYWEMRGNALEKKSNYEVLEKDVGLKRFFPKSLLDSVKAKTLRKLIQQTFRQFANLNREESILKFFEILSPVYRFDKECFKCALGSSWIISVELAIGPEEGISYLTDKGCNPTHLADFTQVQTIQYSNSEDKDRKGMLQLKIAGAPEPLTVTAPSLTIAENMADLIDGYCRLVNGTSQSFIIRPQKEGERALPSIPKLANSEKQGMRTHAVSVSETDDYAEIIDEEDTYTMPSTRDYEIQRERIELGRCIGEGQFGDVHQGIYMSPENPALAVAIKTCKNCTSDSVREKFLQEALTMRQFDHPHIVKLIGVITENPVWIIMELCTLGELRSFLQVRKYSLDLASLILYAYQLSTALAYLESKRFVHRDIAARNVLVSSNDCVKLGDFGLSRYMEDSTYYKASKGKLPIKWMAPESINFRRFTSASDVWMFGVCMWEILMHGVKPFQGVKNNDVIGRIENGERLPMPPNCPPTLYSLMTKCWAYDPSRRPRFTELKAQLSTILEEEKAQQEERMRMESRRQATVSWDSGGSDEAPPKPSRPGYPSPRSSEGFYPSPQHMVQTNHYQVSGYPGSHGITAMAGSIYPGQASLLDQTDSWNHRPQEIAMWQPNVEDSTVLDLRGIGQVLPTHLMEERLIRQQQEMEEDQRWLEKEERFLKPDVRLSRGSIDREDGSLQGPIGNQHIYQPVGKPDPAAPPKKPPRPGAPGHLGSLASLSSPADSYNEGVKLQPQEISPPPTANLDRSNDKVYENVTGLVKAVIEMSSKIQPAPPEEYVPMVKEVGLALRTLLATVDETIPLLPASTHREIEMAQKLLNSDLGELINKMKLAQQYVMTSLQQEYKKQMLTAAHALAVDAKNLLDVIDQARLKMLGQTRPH
Chain of Mast/stem cell growth factor receptor Kit (Homo sapiens) (P10721 whole entry): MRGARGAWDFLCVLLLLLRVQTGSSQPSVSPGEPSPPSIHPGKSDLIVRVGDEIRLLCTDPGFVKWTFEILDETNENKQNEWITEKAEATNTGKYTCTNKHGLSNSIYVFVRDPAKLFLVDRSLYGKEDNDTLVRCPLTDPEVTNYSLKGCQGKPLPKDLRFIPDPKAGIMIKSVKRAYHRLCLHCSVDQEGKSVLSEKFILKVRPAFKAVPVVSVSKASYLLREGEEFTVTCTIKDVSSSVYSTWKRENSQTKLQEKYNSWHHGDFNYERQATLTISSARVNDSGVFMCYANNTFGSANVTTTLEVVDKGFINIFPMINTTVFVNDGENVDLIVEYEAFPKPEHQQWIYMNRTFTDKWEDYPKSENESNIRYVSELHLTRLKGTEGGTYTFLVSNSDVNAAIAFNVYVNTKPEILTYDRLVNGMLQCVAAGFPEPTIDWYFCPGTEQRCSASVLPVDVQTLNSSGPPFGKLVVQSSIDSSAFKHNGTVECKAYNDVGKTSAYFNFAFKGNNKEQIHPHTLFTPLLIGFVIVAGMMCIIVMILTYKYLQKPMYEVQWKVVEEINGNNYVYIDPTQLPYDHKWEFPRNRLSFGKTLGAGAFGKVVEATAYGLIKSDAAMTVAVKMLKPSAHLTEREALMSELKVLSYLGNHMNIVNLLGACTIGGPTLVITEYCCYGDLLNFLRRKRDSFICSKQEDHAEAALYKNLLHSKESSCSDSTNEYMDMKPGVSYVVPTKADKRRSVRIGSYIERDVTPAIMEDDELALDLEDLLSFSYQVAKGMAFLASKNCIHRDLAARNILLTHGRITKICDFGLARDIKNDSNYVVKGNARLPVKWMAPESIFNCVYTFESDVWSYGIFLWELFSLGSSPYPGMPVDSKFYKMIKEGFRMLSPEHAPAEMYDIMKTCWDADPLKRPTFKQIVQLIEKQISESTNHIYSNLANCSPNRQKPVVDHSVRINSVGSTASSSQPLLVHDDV
Chain of Cyclin-dependent kinase 4 (Homo sapiens) (P11802 whole entry): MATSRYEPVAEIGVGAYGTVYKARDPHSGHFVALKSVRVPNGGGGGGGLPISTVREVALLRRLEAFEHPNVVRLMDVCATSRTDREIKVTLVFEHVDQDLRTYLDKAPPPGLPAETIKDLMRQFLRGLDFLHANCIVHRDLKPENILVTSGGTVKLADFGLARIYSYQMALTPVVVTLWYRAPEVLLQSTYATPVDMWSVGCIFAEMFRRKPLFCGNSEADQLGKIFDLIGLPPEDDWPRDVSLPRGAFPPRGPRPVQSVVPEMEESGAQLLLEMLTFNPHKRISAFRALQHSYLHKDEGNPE
Chain of Epidermal growth factor receptor (Homo sapiens) (P00533 whole entry): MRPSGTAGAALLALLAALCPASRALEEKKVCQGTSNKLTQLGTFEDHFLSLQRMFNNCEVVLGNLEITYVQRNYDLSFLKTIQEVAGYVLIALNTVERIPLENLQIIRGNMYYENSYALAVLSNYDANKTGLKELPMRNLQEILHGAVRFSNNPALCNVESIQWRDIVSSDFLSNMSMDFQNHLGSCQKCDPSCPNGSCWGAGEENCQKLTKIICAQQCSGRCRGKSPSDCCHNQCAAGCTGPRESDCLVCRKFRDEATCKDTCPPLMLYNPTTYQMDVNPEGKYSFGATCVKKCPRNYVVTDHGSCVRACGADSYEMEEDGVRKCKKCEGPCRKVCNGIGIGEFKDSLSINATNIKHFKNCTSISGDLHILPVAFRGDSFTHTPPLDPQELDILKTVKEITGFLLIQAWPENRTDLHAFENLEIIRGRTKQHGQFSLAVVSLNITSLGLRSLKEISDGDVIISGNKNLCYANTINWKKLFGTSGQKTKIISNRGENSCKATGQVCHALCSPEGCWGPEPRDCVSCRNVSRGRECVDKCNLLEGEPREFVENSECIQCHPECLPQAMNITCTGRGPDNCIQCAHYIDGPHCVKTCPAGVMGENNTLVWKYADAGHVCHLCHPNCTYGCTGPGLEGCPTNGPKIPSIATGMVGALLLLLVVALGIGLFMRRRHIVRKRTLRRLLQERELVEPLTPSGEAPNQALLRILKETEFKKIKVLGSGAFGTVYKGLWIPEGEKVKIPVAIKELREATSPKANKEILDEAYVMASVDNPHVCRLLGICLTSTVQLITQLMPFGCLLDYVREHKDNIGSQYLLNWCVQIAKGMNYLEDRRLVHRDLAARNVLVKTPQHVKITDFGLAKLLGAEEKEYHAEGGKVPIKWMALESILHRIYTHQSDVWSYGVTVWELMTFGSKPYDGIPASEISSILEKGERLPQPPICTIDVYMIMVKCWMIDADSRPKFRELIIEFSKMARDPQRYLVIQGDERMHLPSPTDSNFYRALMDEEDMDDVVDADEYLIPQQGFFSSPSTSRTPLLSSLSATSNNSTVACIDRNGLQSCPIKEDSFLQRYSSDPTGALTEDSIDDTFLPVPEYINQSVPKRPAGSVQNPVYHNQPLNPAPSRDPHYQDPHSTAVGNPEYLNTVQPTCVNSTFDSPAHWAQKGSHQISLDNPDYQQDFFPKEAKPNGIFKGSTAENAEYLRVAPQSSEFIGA
Chain of Proto-oncogene tyrosine-protein kinase Src (Homo sapiens) (P12931 2-536 limits assumed): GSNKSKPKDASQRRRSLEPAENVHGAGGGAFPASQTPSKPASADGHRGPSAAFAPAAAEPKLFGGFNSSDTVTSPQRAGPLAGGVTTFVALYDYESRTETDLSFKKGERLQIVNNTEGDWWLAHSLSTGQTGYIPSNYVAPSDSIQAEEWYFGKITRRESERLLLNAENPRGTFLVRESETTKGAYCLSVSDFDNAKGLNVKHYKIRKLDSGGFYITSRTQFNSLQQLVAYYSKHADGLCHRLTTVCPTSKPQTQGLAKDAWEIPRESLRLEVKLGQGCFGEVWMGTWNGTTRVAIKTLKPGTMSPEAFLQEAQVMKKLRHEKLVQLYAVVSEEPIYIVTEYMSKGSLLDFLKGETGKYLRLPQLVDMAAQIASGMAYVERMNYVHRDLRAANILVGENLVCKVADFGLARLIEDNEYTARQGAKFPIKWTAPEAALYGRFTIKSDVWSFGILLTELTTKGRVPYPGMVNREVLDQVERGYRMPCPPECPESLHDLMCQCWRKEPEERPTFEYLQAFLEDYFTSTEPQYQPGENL

IC50 [2]: 2300 nM | IC50 [4]: 2080 nM
SMILES: COc1ccc(Nc2nc(Nc3cn[nH]c3)ncc2Cl)cc1
Activity [1]: >50% | IC50 [3]: 1760 nM

SMILES: Clc1ccccc1CNc1nc(Nc2cn[nH]c2)nc2ccccc12
Activity [1]: <50%

SMILES: Clc1ccc(Nc2nc(Nc3cn[nH]c3)nc3ccccc23)cc1
Activity [1]: <50%

IC50 [2]: 13500 nM | IC50 [5]: > 5000 nM | IC50 [4]: 3720 nM | IC50 [6]: > 5000 nM
SMILES: Clc1ccccc1CNc1nc(Nc2cn[nH]c2)nc2[nH]ccc12
Activity [1]: >50%

SMILES: C#Cc1cccc(Nc2nc(Nc3cn[nH]c3)nc3ccccc23)c1
Activity [1]: <50%

SMILES: C#Cc1cccc(Nc2ccnc(Nc3cn[nH]c3)n2)c1
Activity [1]: <50%

IC50 [7]: 3.4 nM | IC50 [8]: 3.5 nM | IC50 [2]: 1080 nM | IC50 [5]: 1330 nM | IC50 [4]: 770 nM | IC50 [6]: 1610 nM | inhibition [9]: -3.1% | inhibition [10]: 6.9% | inhibition [11]: 7.5% | inhibition [12]: 36.2% | inhibition [13]: 12.1% | inhibition [14]: 17.9% | inhibition [15]: 10.5% | inhibition [16]: 33.5% | inhibition [17]: 78.7% | inhibition [18]: 48.6% | inhibition [19]: 54.1% | inhibition [20]: -7.1% | inhibition [21]: 27% | inhibition [22]: 79.4%
SMILES: Clc1cccc(Nc2nc(Nc3cn[nH]c3)ncc2Cl)c1
Activity [1]: >50% | IC50 [3]: 1080 nM

SMILES: Fc1cnc(Nc2cn[nH]c2)nc1Nc1ccccc1
Activity [1]: <50%

IC50 [2]: 1130 nM | IC50 [5]: 1100 nM | IC50 [4]: 1290 nM | IC50 [6]: 1260 nM
SMILES: Clc1ccccc1Nc1nc(Nc2cn[nH]c2)ncc1Cl
Activity [1]: >50% | IC50 [3]: 1240 nM

IC50 [5]: > 5000 nM | IC50 [4]: > 8300 nM
SMILES: Clc1cccc(Nc2nc(Nc3cn[nH]c3)nc3ccccc23)c1
Activity [1]: <50% | IC50 [3]: 9710 nM

SMILES: N#Cc1ccccc1Nc1ccnc(Nc2cn[nH]c2)n1
Activity [1]: <50%

IC50 [2]: 10400 nM | IC50 [4]: 3790 nM
SMILES: Fc1cnc(Nc2cn[nH]c2)nc1Nc1ccc(Cl)cc1
Activity [1]: <50% | IC50 [3]: 3960 nM

SMILES: COc1ccc(Nc2nc(Nc3cn[nH]c3)nc3[nH]ccc23)cc1
Activity [1]: >50%

SMILES: Clc1ccccc1Nc1ccnc(Nc2cn[nH]c2)n1
Activity [1]: <50%

SMILES: Clc1ccc(Nc2ccnc(Nc3cn[nH]c3)n2)cc1
Activity [1]: <50%

IC50 [2]: 2570 nM | IC50 [5]: 1930 nM | IC50 [4]: 1700 nM | IC50 [6]: 1370 nM
SMILES: Clc1ccc(Nc2nc(Nc3cn[nH]c3)ncc2Cl)cc1
Activity [1]: >50% | IC50 [3]: 1530 nM

IC50 [2]: 4470 nM | IC50 [5]: > 5000 nM | IC50 [4]: 370 nM | IC50 [6]: > 5000 nM | inhibition [9]: 3.1% | inhibition [10]: 15.1% | inhibition [11]: -3% | inhibition [12]: -5.3% | inhibition [13]: 0.6% | inhibition [14]: 6.3% | inhibition [15]: 8.3% | inhibition [16]: 7.4% | inhibition [17]: 15.2% | inhibition [18]: 0% | inhibition [19]: 11.9% | inhibition [20]: 3.7% | inhibition [21]: 12.6% | inhibition [22]: 34.6%
SMILES: c1ccc(Nc2nc(Nc3cn[nH]c3)nc3[nH]ccc23)cc1
Activity [1]: >50% | IC50 [3]: 350 nM | Ratio IC50 [23]: >10 | Ratio IC50 [24]: >10 | Ratio IC50 [25]: >10 | Ratio IC50 [26]: >10 | Ratio IC50 [27]: >10 | Ratio IC50 [28]: >10

SMILES: COc1ccc(Nc2nc(Nc3cn[nH]c3)ncc2F)cc1
Activity [1]: <50%

SMILES: c1ccc(Nc2nc(Nc3cn[nH]c3)nc3ccccc23)cc1
Activity [1]: <50%

SMILES: Clc1ccc(Nc2nc(Nc3cn[nH]c3)nc3[nH]ccc23)cc1
Activity [1]: >50%

IC50 [2]: 1030 nM | IC50 [5]: 1870 nM | IC50 [4]: 1860 nM | IC50 [6]: 3280 nM
SMILES: Fc1ccc(Nc2nc(Nc3cn[nH]c3)ncc2Cl)cc1
Activity [1]: >50% | IC50 [3]: 1180 nM

SMILES: COc1ccc(Nc2nc(Nc3cn[nH]c3)nc3ccccc23)cc1
Activity [1]: <50%

IC50 [2]: 5380 nM | IC50 [5]: 3660 nM | IC50 [4]: > 8300 nM | IC50 [6]: > 5000 nM
SMILES: Clc1cnc(Nc2cn[nH]c2)nc1Nc1ccccc1
Activity [1]: >50% | IC50 [3]: 5930 nM

IC50 [2]: > 5000 nM | IC50 [5]: > 5000 nM | IC50 [4]: 10300 nM
SMILES: N#CC[C@H](C1CCCC1)n1cc(-c2ncnc3[nH]ccc23)cn1 [RUXOLITINIB]
IC50 [3]: 2620 nM
